Here are results for one compound from PMC8248332 (Chembiochem, 2021).

Molecules are shown by their SMILES. Square brackets hold non-standard residues; d marks the D form. Peptide text beside a SMILES is read from it. pS = N[C@@H](COP(=O)(O)O)C(=O)O

The target in experiment [1] is 14‐3‐3ζ. To be noted: CRaf and the isomer 14‐3‐3ζ; Molzan et al.; cited from earlier work.
In experiment [2] the target is T1, 14‐3‐3σ (Homo sapiens, UniProt P31947).
T1 sequence (P31947 1-248): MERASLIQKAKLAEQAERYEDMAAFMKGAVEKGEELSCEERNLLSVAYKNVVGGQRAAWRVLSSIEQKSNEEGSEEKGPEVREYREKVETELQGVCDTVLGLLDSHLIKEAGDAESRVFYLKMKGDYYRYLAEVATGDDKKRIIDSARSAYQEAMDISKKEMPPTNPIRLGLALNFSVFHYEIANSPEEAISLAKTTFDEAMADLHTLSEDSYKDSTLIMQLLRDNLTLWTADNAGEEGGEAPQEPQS
Nature of the experiment: Isothermal titration calorimetry. It counts as binding. To be noted: dissolved CRaf (1 mM) into 14‐3‐3σ (50 μM), HEPES 25 mM pH 7.4, 25 °C. The gist of the method: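 14-3-3σ purified by size-exclusion chromatography (20 mM Tris-HCl pH 7.5, 150 mM NaCl, 2 mM DTT), then dialysed into 25 mM HEPES pH 7.4. Cell held 300 μL protein. First injection 0.4 μL, mixing time 0.8 s, 180 s between injections. Enthalpy per injection versus peptide:protein molar ratio fitted sigmoidally; inflection point gives N, slope there gives KD.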
A general note: ITC needs no label: the signal is the heat of the interaction.

As a reminder, the Kd is the equilibrium constant for the complex coming apart. For the compound `CC(C)C[C@H](NC(=O)[C@H](CO)NC(=O)CNC(=O)[C@H](CCC(=O)O)NC(=O)[C@H](CO)NC(=O)[C@H](CS)NC(=O)[C@@H]1CCCN1C(=O)[C@H](CO)NC(=O)[C@H](CO)NC(=O)[C@@H](NC(=O)[C@H](CC(N)=O)NC(=O)[C@H](Cc1ccccc1)NC(=O)[C@@H](NC(=O)[C@H](Cc1ccccc1)NC(=O)[C@H](C)NC(=O)[C@H](Cc1c[nH]cn1)NC(=O)[C@@H]1CCCN1C(=O)[C@@H](NC(=O)[C@H](COP(=O)(O)O)NC(=O)[C@H](Cc1ccc(O)cc1)NC(=O)[C@H](CCCNC(=N)N)NC(=O)[C@H](Cc1c[nH]cn1)NC(=O)[C@@H](N)CCC(N)=O)[C@@H](C)O)[C@@H](C)O)[C@@H](C)O)C(=O)N[C@@H](CO)C(=O)N[C@@H](CCC(N)=O)C(=O)N[C@@H](CCCNC(=N)N)C(=O)N[C@@H](CCC(N)=O)C(=O)N[C@@H](CCCNC(=N)N)C(=O)N[C@@H](CO)C(=O)N[C@H](C(=O)N[C@@H](COP(=O)(O)O)C(=O)N[C@H](C(=O)N1CCC[C@H]1C(=O)N[C@@H](CC(N)=O)C(=O)N[C@H](C(=O)N[C@@H](Cc1c[nH]cn1)C(N)=O)C(C)C)[C@@H](C)O)[C@@H](C)O` [CRaf] (H-QHRY[pS]TPHAFTFNTSSPCSEGSLSQRQRST[pS]TPNVH-NH2), in experiment [1], the Kd was 80 nM. Also, in experiment [2], the “binding ratio from ITC (peptide/protein), N” value stood at 0.84±0.01.
